From ChEMBL document CHEMBL1208666, “Novel 6,8-dibromo-4(3H)quinazolinone derivatives of anti-bacterial and anti-fungal activities” (2010)
In brackets after ≈: the same amount, converted by molar mass. Activity calls are given as the source filed them. No cut-off for these calls is given here.

Key:
Salmonella typhimurium [1] = assay: Antibacterial activity against Salmonella Typhimurium after 24 hrs by agar streak dilution method; assay type: functional, Salmonella enterica subsp. enterica serovar Typhimurium; conditions: Salmonella enterica
In short: (§1)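 Agar streak dilution on Mueller Hinton agar. Compound stock in DMSO was added in graded amounts to molten sterile agar at 40–50 °C. This was poured 3–4 mm deep and left to solidify. Bacterial suspension of about 10^5 cfu/ml was applied to the serially diluted plates. Plates were incubated at 37 °C for 24 h to read the MIC. Strains were food-poisoning isolates from animal byproducts.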

Listeria monocytogenes [2] = assay: Antibacterial activity against Listeria monocytogenes after 24 hrs by agar streak dilution method; assay type: functional; in short: as §1
Bacillus cereus [3] = assay: Antibacterial activity against Bacillus cereus at 100 ug/ml after 24 hrs by paper disc diffusion technique; assay type: functional; conditions: read-out: IZ
In short: (§2)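 Paper disc diffusion on Mueller Hinton agar, autoclaved at 120 °C for 30 min. Medium at 40–50 °C was seeded at 1 ml/100 ml with a 10^5 cfu/ml suspension matched to 0.9 McFarland. It was poured 3–4 mm deep, and discs with compound in DMSO were laid on it. Plates were pre-incubated 1 h at room temperature, then 37 °C for 24 h. The inhibition zone was measured.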

Bacillus cereus [4] = assay: Antibacterial activity against Bacillus cereus after 24 hrs by agar streak dilution method; assay type: functional; in short: as §1
Listeria monocytogenes [5] = assay: Antibacterial activity against Listeria monocytogenes at 100 ug/ml after 24 hrs by paper disc diffusion technique; assay type: functional; conditions: read-out: IZ; in short: as §2
Pseudomonas aeruginosa [6] = assay: Antibacterial activity against Pseudomonas aeruginosa at 100 ug/ml after 24 hrs by paper disc diffusion technique; assay type: functional; conditions: read-out: IZ; in short: as §2
Staphylococcus aureus [7] = assay: Antibacterial activity against Staphylococcus aureus at 100 ug/ml after 24 hrs by paper disc diffusion technique; assay type: functional; conditions: read-out: IZ; in short: as §2
Salmonella typhimurium [8] = assay: Antibacterial activity against Salmonella Typhimurium at 100 ug/ml after 24 hrs by paper disc diffusion technique; assay type: functional, Salmonella enterica subsp. enterica serovar Typhimurium; conditions: Salmonella enterica, read-out: IZ; in short: as §2
Staphylococcus aureus [9] = assay: Antibacterial activity against Staphylococcus aureus after 24 hrs by agar streak dilution method; assay type: functional; in short: as §1
Pseudomonas aeruginosa [10] = assay: Antibacterial activity against Pseudomonas aeruginosa after 24 hrs by agar streak dilution method; assay type: functional; in short: as §1
Escherichia coli [11] = assay: Antibacterial activity against Escherichia coli O157 at 100 ug/ml after 24 hrs by paper disc diffusion technique; assay type: functional; conditions: O157, 24 h, read-out: IZ
Aspergillus flavus [12] = assay: Antifungal activity against Aspergillus flavus after 48 hrs by agar streak dilution method; assay type: functional
In short: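 Fungal MIC by agar streak dilution on Sabouraud dextrose agar. Compound stock in DMSO was added in graded amounts to molten sterile medium at 40–50 °C. This was poured 3–4 mm deep and left to solidify. Fungal suspension of about 10^5 cfu/ml was applied to the serially diluted plates. Plates were incubated at 37 °C for 48 h.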

Aspergillus flavus [13] = assay: Antifungal activity against Aspergillus flavus at 100 ug/ml after 48 hrs by paper disc diffusion technique; assay type: functional; conditions: for zone of inhibition at 100 µg/mL: read-out: IZ
In short: (§3)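 Paper disc diffusion on Sabouraud dextrose agar, autoclaved at 120 °C for 30 min. Medium at 40–50 °C was seeded at 1 ml/100 ml with a 10^5 cfu/ml fungal suspension matched to 0.9 McFarland. It was poured 3–4 mm deep, and compound discs in DMSO were applied. Plates were pre-incubated 1 h at room temperature, then 28 °C for 48 h. The inhibition zone was recorded.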

Candida albicans = assay: Antifungal activity against Candida albicans at 100 ug/ml after 48 hrs by paper disc diffusion technique; assay type: functional; in short: as §3
Escherichia coli [14] = assay: Antibacterial activity against Escherichia coli O157 after 24 hrs by agar streak dilution method; assay type: functional; conditions: O157, 24 h

SMILES	MIC (Salmonella typhimurium [1])	MIC (Listeria monocytogenes [2])	zone of inhibition at 100 µg/mL (Bacillus cereus [3])	MIC (Bacillus cereus [4])	zone of inhibition at 100 µg/mL (Listeria monocytogenes [5])	zone of inhibition at 100 µg/mL (Pseudomonas aeruginosa [6])	zone of inhibition at 100 µg/mL (Staphylococcus aureus [7])	zone of inhibition at 100 µg/mL (Salmonella typhimurium [8])	MIC (Staphylococcus aureus [9])	MIC (Pseudomonas aeruginosa [10])	zone of inhibition at 100 µg/mL (Escherichia coli [11])	MIC (Aspergillus flavus [12])	zone of inhibition at 100 µg/mL (Aspergillus flavus [13])	inhibition zone (IZ) (Candida albicans)	MIC (Escherichia coli [14])	inhibition zone (IZ) (Aspergillus flavus [13])
O=C(O)c1cn(C2CC2)c2cc(N3CCNCC3)c(F)cc2c1=O [CIPROFLOXACIN]	0.39 µg/mL (≈ 1.18 µM)	1.56 µg/mL (≈ 4.71 µM)	20 mm	0.39 µg/mL (≈ 1.18 µM)	17 mm	19 mm	18 mm	20 mm	1.56 µg/mL (≈ 4.71 µM)	0.78 µg/mL (≈ 2.35 µM)	18 mm					
O=C(N/N=C/c1ccccc1)c1ccc(-n2c(-c3ccccc3)nc3c(Br)cc(Br)cc3c2=O)cc1	> 50 µg/mL	35 µg/mL (≈ 58.1 µM)	12 mm	30 µg/mL (≈ 49.8 µM)	13 mm	12 mm	12 mm	10 mm	25 µg/mL (≈ 41.5 µM)	50 µg/mL (≈ 83 µM)	11 mm	25 µg/mL (≈ 41.5 µM)	10 mm	inactive	45 µg/mL (≈ 74.7 µM)	
O=C(NN1C(=O)CSC1c1ccccc1O)c1ccc(-n2c(-c3ccccc3)nc3c(Br)cc(Br)cc3c2=O)cc1 (configuration not stated)	50 µg/mL (≈ 72.2 µM)	15 µg/mL (≈ 21.7 µM)	9 mm	> 50 µg/mL	15 mm	12 mm	11 mm	12 mm	45 µg/mL (≈ 65 µM)	35 µg/mL (≈ 50.5 µM)	13 mm			inactive	30 µg/mL (≈ 43.3 µM)	inactive
NNC(=O)c1ccc(-n2c(-c3ccccc3)nc3c(Br)cc(Br)cc3c2=O)cc1	50 µg/mL (≈ 97.2 µM)	50 µg/mL (≈ 97.2 µM)	12 mm	25 µg/mL (≈ 48.6 µM)	11 mm	13 mm	10 mm	11 mm	> 50 µg/mL	25 µg/mL (≈ 48.6 µM)	10 mm	18.5 µg/mL (≈ 36 µM)	15 mm	inactive	> 50 µg/mL	
O=C(N/N=C/c1ccccc1O)c1ccc(-n2c(-c3ccccc3)nc3c(Br)cc(Br)cc3c2=O)cc1	30 µg/mL (≈ 48.5 µM)	50 µg/mL (≈ 80.9 µM)	13 mm	25.5 µg/mL (≈ 41.2 µM)	11 mm	11 mm	15 mm	13 mm	12.5 µg/mL (≈ 20.2 µM)	> 50 µg/mL	10 mm	10.5 µg/mL (≈ 17 µM)	15 mm	inactive	50 µg/mL (≈ 80.9 µM)	
O=C(N/N=C/c1ccc(Cl)cc1)c1ccc(-n2c(-c3ccccc3)nc3c(Br)cc(Br)cc3c2=O)cc1	> 50 µg/mL	30 µg/mL (≈ 47.1 µM)	16 mm	5.5 µg/mL (≈ 8.64 µM)	14 mm	12 mm	12 mm	10 mm	25 µg/mL (≈ 39.3 µM)	20 µg/mL (≈ 31.4 µM)	12 mm	12.5 µg/mL (≈ 19.6 µM)	16 mm	inactive	20 µg/mL (≈ 31.4 µM)	
COc1ccc(/C=N/NC(=O)c2ccc(-n3c(-c4ccccc4)nc4c(Br)cc(Br)cc4c3=O)cc2)cc1	> 50 µg/mL	50 µg/mL (≈ 79.1 µM)	13 mm	35.5 µg/mL (≈ 56.1 µM)	12 mm	11 mm	11 mm	10 mm	50 µg/mL (≈ 79.1 µM)	> 50 µg/mL	8 mm	25 µg/mL (≈ 39.5 µM)	11 mm	inactive	> 50 µg/mL	
O=C1CC(=O)N(C(=O)c2ccc(-n3c(-c4ccccc4)nc4c(Br)cc(Br)cc4c3=O)cc2)N1	50 µg/mL (≈ 85.9 µM)	> 50 µg/mL	10 mm	> 50 µg/mL	10 mm	11 mm	9 mm	12 mm	> 50 µg/mL	> 50 µg/mL		1.9 µg/mL (≈ 3.26 µM)	18 mm	inactive		
O=C(NN1C(=O)CSC1c1ccccc1)c1ccc(-n2c(-c3ccccc3)nc3c(Br)cc(Br)cc3c2=O)cc1 (configuration not stated)	4.1 µg/mL (≈ 6.06 µM)	32 µg/mL (≈ 47.3 µM)	9 mm	50 µg/mL (≈ 73.9 µM)	13 mm	12 mm	12 mm	16 mm	25 µg/mL (≈ 37 µM)	35 µg/mL (≈ 51.7 µM)	10 mm			inactive	> 50 µg/mL	inactive
Cc1ccc(/C=N/NC(=O)c2ccc(-n3c(-c4ccccc4)nc4c(Br)cc(Br)cc4c3=O)cc2)cc1	5 µg/mL (≈ 8.11 µM)	30 µg/mL (≈ 48.7 µM)	11 mm	35 µg/mL (≈ 56.8 µM)	13 mm	15 mm	12 mm	15 mm	25 µg/mL (≈ 40.6 µM)	2.5 µg/mL (≈ 4.06 µM)	11 mm	20 µg/mL (≈ 32.5 µM)	12 mm	inactive	40 µg/mL (≈ 64.9 µM)	
CC(=O)NNC(=O)c1ccc(-n2c(-c3ccccc3)nc3c(Br)cc(Br)cc3c2=O)cc1	30 µg/mL (≈ 53.9 µM)	35 µg/mL (≈ 62.9 µM)	9 mm	> 50 µg/mL	14 mm	13 mm	11 mm	14 mm	40 µg/mL (≈ 71.9 µM)	25 µg/mL (≈ 44.9 µM)	9 mm	1.2 µg/mL (≈ 2.16 µM)	22 mm	inactive	> 50 µg/mL	
